Results published in ChEMBL document CHEMBL1146509, “Periconicins, two new fusicoccane diterpenes produced by an endophytic fungus Periconia sp. with antibacterial activity” (2004).
In brackets after ≈: the same amount, converted by molar mass.

Assays:
Bacillus subtilis = assay: Antibacterial activity against Bacillus subtilis ATCC 6633 after 24 hrs by twofold microtiter broth dilution method; type: functional
Procedure, shortened: (§1)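 Two-fold serial dilutions in DMSO added to standard methods (SM) broth in 96-well plates, final 0.5% DMSO; wells inoculated from overnight culture at 10^5 CFU/mL; incubated 37 °C for 24 h; MIC taken as lowest concentration with no visible growth. Strains from ATCC or Institute for Fermentation, Osaka stock collections.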

Staphylococcus aureus = assay: Antibacterial activity against Staphylococcus aureus ATCC 6538p after 24 hrs by twofold microtiter broth dilution method; type: functional; procedure, shortened: as §1
[1] = system: Staphylococcus epidermidis; assay: Antibacterial activity against Staphylococcus epidermidis ATCC 12228 after 24 hrs by twofold microtiter broth dilution method; type: functional; procedure, shortened: as §1
Micrococcus luteus = assay: Antibacterial activity against Micrococcus luteus IFO 12708 after 24 hrs by twofold microtiter broth dilution method; type: functional; procedure, shortened: as §1
Klebsiella pneumoniae = assay: Antibacterial activity against Klebsiella pneumoniae IFO 13541 after 24 hrs by twofold microtiter broth dilution method; type: functional; procedure, shortened: as §1
Proteus vulgaris = assay: Antibacterial activity against Proteus vulgaris ATCC 3851 after 24 hrs by twofold microtiter broth dilution method; type: functional; procedure, shortened: as §1
Salmonella typhimurium = assay: Antibacterial activity against Salmonella typhimurium ATCC 14028 after 24 hrs by twofold microtiter broth dilution method; type: functional, Salmonella enterica subsp. enterica serovar Typhimurium; procedure, shortened: as §1
Escherichia coli = assay: Antibacterial activity against Escherichia coli ATCC 25922 after 24 hrs by twofold microtiter broth dilution method; type: functional; procedure, shortened: as §1
[2] = Salmonella enterica, ATCC 14028, 24 h

Molecule	MIC (Bacillus subtilis; ATCC 6633, 24 h)	MIC (Staphylococcus aureus)	MIC ([1]; ATCC 12228, 24 h)	MIC (Micrococcus luteus; IFO 12708, 24 h)	MIC (Klebsiella pneumoniae; IFO 13541, 24 h)	MIC (Proteus vulgaris; ATCC 3851, 24 h)	MIC (Salmonella typhimurium; [2])	MIC (Escherichia coli; ATCC 25922, 24 h)	MIC (Bacillus subtilis)	MIC [1]	MIC (Micrococcus luteus)	MIC (Klebsiella pneumoniae)	MIC (Proteus vulgaris)	MIC (Salmonella typhimurium; Salmonella enterica subsp. enterica serovar Typhimurium)	MIC (Escherichia coli)
CC(C)C1=C2C/C=C(/C=O)[C@@H]3C(=O)[C@@H](O)[C@@H](C)[C@H]3C[C@]2(C)CC1 [PERICONICIN A]	3.12 µg/mL (≈ 9.86 µM)	12.5 µg/mL (≈ 39.5 µM)	12.5 µg/mL (≈ 39.5 µM)	25 µg/mL (≈ 79 µM)	3.12 µg/mL (≈ 9.86 µM)	6.25 µg/mL (≈ 19.8 µM)	6.25 µg/mL (≈ 19.8 µM)	100 µg/mL (≈ 316 µM)							
GENTAMICIN		3.12 µg/mL							3.12 µg/mL	3.12 µg/mL	6.25 µg/mL	12.5 µg/mL	6.25 µg/mL	3.12 µg/mL	1.56 µg/mL
CC(CO)C1=C2C/C=C(/C=O)[C@@H]3C(=O)[C@@H](O)[C@@H](C)[C@H]3C[C@]2(C)CC1 (some centres undefined) [PERICONICIN B]	25 µg/mL (≈ 75.2 µM)	50 µg/mL (≈ 150 µM)	100 µg/mL (≈ 301 µM)	> 100 µg/mL	25 µg/mL (≈ 75.2 µM)	50 µg/mL (≈ 150 µM)	50 µg/mL (≈ 150 µM)	> 100 µg/mL							
